The text below walks through data of ChEMBL document CHEMBL4373680, “Small antibacterial molecules highly active against drug-resistant Staphylococcus aureus” (Medchemcomm, 2019).

The test system of the test is Staphylococcus aureus. Description: Antibacterial activity against Staphylococcus aureus ATCC 33591 assessed as decrease in live cells at 32 ug/ml after 2 hrs by SYTO-9/propidium iodide staining based fluorescence microscopy analysis. In kind it is functional, organism-based. A digest of the protocol: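 Mid-log cells (~10⁸ CFU/mL) pelleted and resuspended in 0.9% saline. Treated with 32 µg/mL compound for 2 h at 37 °C, pelleted and resuspended in saline. Stained with SYTO9 (3 µM) plus PI (15 µM) for 15 min in the dark, unbound dye removed, then imaged by fluorescence microscopy at 100×.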

Activity calls are given as the source filed them. The calls are words filed in the database; no cut-off is given here.

As to `CCCCCCNC(=O)C[N+](C)(CCO)CCCCCCCCCCCC[N+](C)(CCO)CC(=O)NCCCCCC.O=C([O-])C(F)(F)F.O=C([O-])C(F)(F)F` (stereo unspecified), the inhibition result was “Active”.
